UPR XBP1 act = activators of adaptive arm of unfolded protein response (XBP1); activation, % at 20 µM; actives 0.33% (n = 330,000); CHO-XBP1 luciferase reporter, IRE1-XBP1 UPR activation, luminescence; percent of tunicamycin response, DMSO as zero;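 active means versus positive control, 20 µM dose yields 30% or more activation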
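Test system: CHO-XBP1 luciferase reporter cells | Buffer or medium: Serum-containing F12 medium, 10% FBS | Schedule: 6 h compound exposure at 37 °C, 5% CO2 | Detection: Steady-Glo luciferase glow luminescence, 10 min after reagent addition | Read-out basis: Activation, % of tunicamycin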
NS3 helicase inh = inhibitors of Hepatitis C virus NS3 helicase | inhibition, % at 10.9 µM | actives 0.56% (n = 290,000) | NS3 helicase DNA unwinding, Cy5 molecular beacon fluorescence;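 active means inhibition above the mean of all tested compounds plus 3 SD, set per campaign, cut at about 35% in these data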
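Assay system: hepatitis C virus NS3 helicase domain fragment enzyme. Also added: annealed dual-labelled DNA beacon duplex, ATP-started. Timing: 1 h reaction at 25 °C, ATP-initiated. Technique: Cy5 fluorescence at 0 and 60 min, beacon hairpin quenching. Evaluation: % inhibition of unwinding. Replication: one well per compound.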
CHOP UPR activ = apoptotic UPR (CHOP) activation | CHO-CHOP luciferase reporter, luminescence; percent of tunicamycin response over DMSO baseline | activation, % at 10 µM | actives 0.34% (n = 330,000) | AID 449763;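 active means at 10 µM dose, activation of 40% or more, normalized to positive control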
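measured by = luciferase luminescence | assay system = CHO-CHOP cells, stable luciferase reporter of PERK-eIF2a-CHOP signalling | amount = 500 reporter cells seeded per well | timing = 6 h compound exposure at 37 °C after overnight seeding | controls = positive tunicamycin 10 µg/mL, negative DMSO alone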
PfM18AAP inh = blocks P. falciparum M18 aspartyl aminopeptidase; inhibition, % at 7.35 µM; recombinant PfM18AAP, H-Glu-NHMec fluorogenic cleavage; actives 1.2% (n = 290,000);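 active means inhibition above the campaign mean inhibition over all tested compounds plus 3 SD, cut at about 28% in these data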
CHOP inh = CHOP inhibition in unfolded protein response | CHO-K1 CHOP-promoter luciferase, tunicamycin-induced, 15-18 h | actives 3.8% (n = 220,000) | AID 2732 | inhibition, % at 10 µM;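 active means compounds that reduced the stress-induced luciferase reporter signal by more than about 70% of percent inhibition, limit read from the data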
p97 inhibitor = human p97 ATPase inhibition. P55072. actives 0.42% (n = 220,000). AID 1481. recombinant p97 ATPase, Kinase-Glo ATP luminescence, 3 h. inhibition, % at 8 µM; in the data active means inhibition above about 15%
CHOP confirm = confirmation of CHOP induction inhibitors; inhibition, % at 10 µM; CHO-CHOP promoter luciferase reporter, tunicamycin-induced, luminescence; shares compounds with CHOP inh; actives 45% (n = 2,100);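 active means mean of three repeat readings of reporter signal inhibition above a set limit, cut at about 70% in these data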
Each line names hits and unclear results; the compound was inactive in the other large screens (follow-up assays come after a bar, where shown). This is a sample that favours compounds with a hit; in the whole collection about 4.5% have one here.

Cc1ccc(OCCC(=O)N(CC(=O)Nc2ccccc2C(F)(F)F)Cc2ccco2)cc1	none (no result: NS3 helicase inh, PfM18AAP inh, CHOP inh, p97 inhibitor)
Cc1cc(C)n2c(=O)c3ccc(Cl)cc3nc2c1C#N	none
CNCC(O)COc1ccccc1 (centres undefined)	CHOP inh 104.1 | CHOP confirm inactive
OC(CNCCc1ccc(C(F)(F)F)cc1)COc1cccc2ccccc12 (centres undefined)	CHOP inh 108.0 | CHOP confirm 133.9
CCOC(=O)Cc1nnc2c(Nc3ccc(Cl)cc3)nc3nonc3n12	CHOP inh 105.2 | CHOP confirm inactive
Cc1ccc(-n2c(C)cc3c2CC(C)(C)CC3=O)cc1C	CHOP inh 105 | CHOP confirm inactive
CCN(CC(=O)NC1CCS(=O)(=O)C1)C(=O)c1cc(OC)c(OC)c(OC)c1 (centres undefined)	none (no result: NS3 helicase inh, PfM18AAP inh, CHOP inh, p97 inhibitor)
Nc1nc(-c2ccc(Br)s2)c(Br)s1	CHOP inh 97.8 | CHOP confirm inactive
Cc1ccc(NC(=O)c2ccc(Nc3c([N+](=O)[O-])cc([N+](=O)[O-])cc3[N+](=O)[O-])cc2)cc1	CHOP inh 104.2 | CHOP confirm 108.1
Cn1cc(CN2CCCC(C(=O)Nc3ccc(-c4cccc(F)c4)cc3)C2)cn1 (centres undefined)	none (no result: CHOP inh, p97 inhibitor)
CCOC(=O)CC(=O)NC(C)(C)CCCCC(C)(C)NC(=O)CC(=O)OCC	none
COC(=O)c1ccc(-c2sc3nc(N4CCOCC4)c4c(c3c2N)CC(C)(C)OC4)o1	CHOP inh 102.0 | CHOP confirm inactive
COc1ccc(NCC(O)COc2ccc(C(C)(C)C)cc2)cc1 (centres undefined)	CHOP inh 104.3 | CHOP confirm inactive
CCOc1ccccc1N1CCN(S(=O)(=O)c2ccc3c4c(cccc24)C(=O)N3)CC1	CHOP inh 98.9 | CHOP confirm inactive
Cc1cc(S(=O)(=O)Nc2ccc3ccccc3c2)c(C)s1	CHOP inh 110.6 | CHOP confirm inactive
CCOC(=O)c1cc(-c2ccccc2)nc2c1c(C)nn2-c1ccccn1	CHOP inh 103 | CHOP confirm 108
O=C(COC(=O)CCNS(=O)(=O)c1ccccc1)Nc1ccc(OC(F)F)cc1	none (no result: NS3 helicase inh, PfM18AAP inh, CHOP inh, p97 inhibitor)
O=C(Nc1nccs1)c1ccc(N2CCOCC2)c([N+](=O)[O-])c1	none (no result: CHOP inh, p97 inhibitor)
CC1CCC(NC(=O)c2ccc(CNc3c(NC4CCCCC4)c(=O)c3=O)cc2)CC1 (centres undefined)	none
Clc1ccccc1CN(Cc1ccccc1)c1ncnc2nc[nH]c12	CHOP inh 106.5 | CHOP confirm inactive
CC(C)OP(=O)(OC(C)C)C(Nc1ccccc1)c1ccc2c(c1)OCO2 (centres undefined)	none
O=C(CCN1C(=O)/C(=C/C=C/c2ccccc2)SC1=S)Nc1cccnc1	CHOP inh 102 | CHOP confirm inactive
COc1ccc(C(CC(=O)NC(C)c2ccc(-c3ccccc3)cc2)NC(C)=O)cc1 (centres undefined)	none (no result: CHOP inh, p97 inhibitor)
COc1nc(OC)nc(Oc2ccc([N+](=O)[O-])cc2Cl)n1	none
Cc1cc(/C=N/n2cnnc2)c(C)n1-c1ccc(OCc2ccc(Cl)cc2)cc1	CHOP inh 99.3 | CHOP confirm 90.9
Cc1ccc(N(C(=O)CNC(=O)c2ccco2)C(C(=O)NC2CCCC2)c2cccnc2)cc1F (centres undefined)	none (no result: CHOP inh, p97 inhibitor)
Cc1cccc(/C=C2/S/C(=N/N=C3\CC4CCC3(C)C4(C)C)NC2=O)c1 (centres undefined)	CHOP inh 104.7 | CHOP confirm 105.9
CC1=C/C(=N\OS(=O)(=O)c2ccccc2)C(C)=CC1=O	CHOP inh 111 | CHOP confirm 128
Cc1ccc(N2CCN(C(=O)c3ccccc3)CC2)c(C)c1	none
Cc1ccc2c(C)nc(Nc3nc(CSc4nc5ccccc5[nH]4)cc(=O)[nH]3)nc2c1	CHOP inh 104.4 | CHOP confirm 105.7
Cc1[nH]nc(N=CC2=C(O)CC(c3ccco3)CC2=O)c1-c1ccc(Cl)cc1 (centres undefined)	CHOP inh 105 | CHOP confirm 80

Screens from PubChem BioAssay.
